We go through 11 compounds from ChEMBL document CHEMBL1147135, “9-(2-C-Cyano-2-deoxy-beta-D-arabino-pentofuranosyl)guanine, a potential antitumor agent against B-lymphoma infected with Kaposi's sarcoma-associated herpesvirus” (J Med Chem, 2007).

Calls of active or inactive are those of the source. No cut-off for these calls is given here.

Experiment [1] relates to Human gammaherpesvirus 8. The experiment can be described thus: Cytotoxicity against Kaposi's sarcoma-associated herpesvirus infected BC2 cells after 120 hrs by MTT assay. The format is functional, organism-based. As to conditions: Human gammaherpesvirus 8, BC-2, 120 h. Summed up:
(§1)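 KSHV-positive PEL lines (BC2, BC3) and herpesvirus-negative B-lymphoma DG75 exposed to varying nucleoside concentrations for 120 h, then cell viability assay; OD 560 nm, untreated cells of each line set as 100%. Six replicate wells per experiment; IC50 as mean ± SD of three separate experiments.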

Experiment [2] can be described thus: Cytotoxicity against DG75 cells after 120 hrs by MTT assay. In kind it is cell-based. As to conditions: Homo sapiens, DG-75, 120 h. In short, it runs like this: as §1
(Tetrazolium assays rely on reduction of a dye to a coloured formazan, in cell work by metabolically active cells.)

Experiment [3] deals with Human gammaherpesvirus 8. Put plainly: Cytotoxicity against Kaposi's sarcoma-associated herpesvirus infected BC3 cells after 120 hrs by MTT assay. The format is functional, organism-based. As to conditions: Human gammaherpesvirus 8, BC-3, 120 h. In short, it runs like this:
as §1

In the next experiment the test system is BC-3. The experiment can be described thus: Inhibition of RNA synthesis in KSHV infected BC3 cells assessed as [3H]guanosine incorporation after 1 hr. The format is functional, Homo sapiens. In short, it runs like this: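 BC3 cells (2.5 × 10⁵ cells/mL) cultured 24 h, then compound added for 1 h; before harvest, 30 min pulse label with [³H]thymidine for DNA or tritiated ribonucleoside for RNA (guanosine in text, uridine in legend); synthesis measured as radiolabel incorporation.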

Experiment [4] deals with Human gammaherpesvirus 8. The experiment can be described thus: Cytotoxicity against Kaposi's sarcoma-associated herpesvirus infected BC3 cells in presence of 50 uM adenosine after 72 hrs. In kind it is functional, organism-based. As to conditions: BC-3. In short, it runs like this: (§2)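 BC3 cells seeded at 10⁴ cells/mL, given graded compound concentrations plus one common nucleoside (final 50 µM) added simultaneously, in triplicate; 3 days (72 h) at 37 °C, humidified 5% CO₂; growth inhibition read by MTT assay.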

Experiment [5] deals with Human gammaherpesvirus 8. Put plainly: Cytotoxicity against Kaposi's sarcoma-associated herpesvirus infected BC3 cells in presence of 50 uM thymidine after 72 hrs. The format is functional, organism-based. As to conditions: BC-3. Summed up:
as §2

By IC50 is commonly meant the point on the concentration scale where inhibition reaches its midpoint. Read a low IC50 as higher potency. Consider `Nc1nc2c(ncn2COC(CO)CO)c(=O)[nH]1` [GANCICLOVIR], for which the values for the concentration for half-maximal inhibition (IC50) (in the experiment on Human gammaherpesvirus 8 [1]; in experiment [2]; with Human gammaherpesvirus 8 [3]) were 81 µM, more than 100 µM and 70 µM, respectively.
For the compound `N#C[C@H]1[C@H](O)[C@@H](CO)O[C@H]1n1cnc2c(Cl)nc(N)nc21`, the IC50 with Human gammaherpesvirus 8 [1] is 1.73 µM; in experiment [2] it was more than 15 µM; with Human gammaherpesvirus 8 [3], 1.48 µM.
Turning to `N#C[C@H]1[C@H](O)[C@@H](CO)O[C@H]1n1ccc(N)nc1=O` [TAS-109], the IC50 worked out at 0.13 µM in the experiment with Human gammaherpesvirus 8 [1], 0.21 µM in experiment [2] and 0.23 µM in the experiment with Human gammaherpesvirus 8 [3].
Turning to `COc1nc(N)nc2c1ncn2[C@@H]1O[C@H](CO)[C@@H](O)[C@@H]1C#N`, the concentration for half-maximal inhibition (IC50) in the experiment on Human gammaherpesvirus 8 [1] was 1.51 µM; in experiment [2], more than 15 µM; in the experiment on Human gammaherpesvirus 8 [3], 0.79 µM.
Consider `N#C[C@H]1[C@H](O)[C@@H](CO)O[C@H]1n1cnc2c(N)ncnc21`, for which the 50% inhibitory concentration (IC50) (in the experiment with Human gammaherpesvirus 8 [1]; in experiment [2]; in the experiment with Human gammaherpesvirus 8 [3]) was more than 15 µM each time.
Take `O=c1[nH]c(=O)n([C@H]2C[C@H](O)[C@@H](CO)O2)cc1/C=C/Br` [BRIVUDINE]: the IC50 (with Human gammaherpesvirus 8 [1]; in experiment [2]; with Human gammaherpesvirus 8 [3]) was more than 15 µM each time.
As for `N#C[C@H]1[C@H](O)[C@@H](CO)O[C@H]1n1cnc2c(N)nc(N)nc21`, the IC50 was 1.56 µM in the experiment with Human gammaherpesvirus 8 [1], more than 15 µM in experiment [2] and 0.47 µM in the experiment on Human gammaherpesvirus 8 [3].
Take `Nc1nc2c(ncn2COCCO)c(=O)[nH]1` [ACYCLOVIR]: the IC50 (in the experiment with Human gammaherpesvirus 8 [1]; in experiment [2]; in the experiment with Human gammaherpesvirus 8 [3]) was more than 100 µM in each case.
In the case of `N#C[C@@H]1[C@H](O)[C@@H](CO)O[C@H]1n1cnc2c(=O)[nH]c(N)nc21`, the values for the IC50 (with Human gammaherpesvirus 8 [1]; in experiment [2]; in the experiment with Human gammaherpesvirus 8 [3]) were 2.61 µM, more than 15 µM and 1.73 µM, respectively.
With `N#C[C@H]1[C@H](O)[C@@H](CO)O[C@H]1n1cnc2cnc(N)nc21`, the 50% inhibitory concentration (IC50) (in the experiment with Human gammaherpesvirus 8 [1]; in experiment [2]; in the experiment on Human gammaherpesvirus 8 [3]) was more than 15 µM throughout.
Usually Inhibition stands for the share of the control response that was lost under treatment. In the case of `N#C[C@H]1[C@H](O)[C@@H](CO)O[C@H]1n1cnc2c(O)nc(N)nc21`, the values for the IC50 (with Human gammaherpesvirus 8 [1]; in experiment [2]; with Human gammaherpesvirus 8 [3]) were 7.61 µM, more than 15 µM and 1.14 µM, respectively. Moreover, the Inhibition in the experiment on BC-3 is on record as 80%. Besides, the result in the experiment on Human gammaherpesvirus 8 [4] and with Human gammaherpesvirus 8 [5] was inactive.
